Active and inactive are the calls of the source. No cut-off for these calls is given here.
What was measured:
[1] = biological target: Mitogen-activated protein kinase kinase kinase 11 (Homo sapiens) (UniProt Q16584); experiment: Inhibition of MLK3 Lys2 labeling site in human Huh-7 cell lysate at 1 uM by KiNativ Profiling analysis relative to control; assay type: subcellular
[2] = biological target: Phosphatidylinositol 4-kinase beta (Homo sapiens) (UniProt Q9UBF8); experiment: Inhibition of PI4KB ATP labeling site harbouring VPHTQAVVLNSKDK in human Huh-7 cell lysate at 1 uM by KiNativ Profiling analysis relative to control; assay type: subcellular
[3] = biological target: Serine/threonine-protein kinase 4 (Homo sapiens) (UniProt Q13043); experiment: Inhibition of MST1 Lys2 labeling site harbouring IHRDIKAGNILLNTEGHAK in human Huh-7 cell lysate at 1 uM by KiNativ Profiling analysis relative to control
[4] = biological target: Serine/threonine-protein kinase SMG1 (Homo sapiens) (UniProt Q96Q15); experiment: Inhibition of SMG1 ATP labeling site harbouring DTVTIHSVGGTITILPTKTKPK in human A-375 cells at 0.5 uM by KiNativ Profiling analysis relative to control; assay type: cell-based
How it was run: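 Live A375 melanoma cells treated with compound at 5 or 0.5 μM, then lysed. Lysate kinases were labeled with a lysine-reactive ATP or ADP-biotin probe. Inhibition was read as protection of labeling sites from the probe.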

[5] = biological target: Tyrosine-protein kinase CSK (Homo sapiens, UniProt P41240); experiment: Inhibition of CSK ACT labeling site harbouring VSDFGLTKEASSTQDTGK in human A-375 cells at 5 uM by KiNativ Profiling analysis relative to control; assay type: cell-based
[6] = biological target: Serine/threonine-protein kinase 38-like (Homo sapiens) (UniProt Q9Y2H1); experiment: Inhibition of NDR2 ACT labeling site in human A-375 cells at 0.5 uM by KiNativ Profiling analysis relative to control; assay type: cell-based
[7] = biological target: T1, Serine/threonine-protein kinase 3 (Homo sapiens) (UniProt Q13188); experiment: Inhibition of MST2 (unknown origin) at 10 uM by Ambit Kinomescan binding assay
T1 sequence (whole entry): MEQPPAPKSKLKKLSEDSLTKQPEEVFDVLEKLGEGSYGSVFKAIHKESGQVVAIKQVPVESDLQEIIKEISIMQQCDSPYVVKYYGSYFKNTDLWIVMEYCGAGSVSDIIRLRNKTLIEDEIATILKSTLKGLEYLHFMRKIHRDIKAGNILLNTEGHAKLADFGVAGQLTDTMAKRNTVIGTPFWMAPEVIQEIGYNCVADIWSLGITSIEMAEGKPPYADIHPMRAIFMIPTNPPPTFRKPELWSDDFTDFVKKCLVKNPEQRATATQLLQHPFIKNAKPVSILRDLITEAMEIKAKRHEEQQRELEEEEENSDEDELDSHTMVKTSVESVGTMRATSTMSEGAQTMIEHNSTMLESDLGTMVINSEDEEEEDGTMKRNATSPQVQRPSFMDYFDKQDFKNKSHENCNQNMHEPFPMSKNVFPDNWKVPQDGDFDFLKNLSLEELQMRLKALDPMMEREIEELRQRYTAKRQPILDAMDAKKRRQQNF

[8] = biological target: Rho-associated protein kinase 2 (Homo sapiens) (UniProt O75116); experiment: Inhibition of ROCK2 (unknown origin) at 10 uM by Ambit Kinomescan binding assay
How it was run: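 ATP-site competition binding assay across a panel of more than 420 kinases, with each compound tested at 10 or 1 μM.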

[9] = biological target: Tyrosine-protein kinase Lyn (Homo sapiens, UniProt P07948); experiment: Inhibition of LYN Lys1 labeling site in human A-375 cells at 0.05 uM by KiNativ Profiling analysis relative to control; assay type: cell-based
[10] = biological target: T2, Inhibitor of nuclear factor kappa-B kinase subunit alpha (Homo sapiens) (UniProt O15111); experiment: Inhibition of IKK-alpha (unknown origin) at 10 uM by Ambit Kinomescan binding assay relative to control; values are per cent of control
T2 sequence (whole entry): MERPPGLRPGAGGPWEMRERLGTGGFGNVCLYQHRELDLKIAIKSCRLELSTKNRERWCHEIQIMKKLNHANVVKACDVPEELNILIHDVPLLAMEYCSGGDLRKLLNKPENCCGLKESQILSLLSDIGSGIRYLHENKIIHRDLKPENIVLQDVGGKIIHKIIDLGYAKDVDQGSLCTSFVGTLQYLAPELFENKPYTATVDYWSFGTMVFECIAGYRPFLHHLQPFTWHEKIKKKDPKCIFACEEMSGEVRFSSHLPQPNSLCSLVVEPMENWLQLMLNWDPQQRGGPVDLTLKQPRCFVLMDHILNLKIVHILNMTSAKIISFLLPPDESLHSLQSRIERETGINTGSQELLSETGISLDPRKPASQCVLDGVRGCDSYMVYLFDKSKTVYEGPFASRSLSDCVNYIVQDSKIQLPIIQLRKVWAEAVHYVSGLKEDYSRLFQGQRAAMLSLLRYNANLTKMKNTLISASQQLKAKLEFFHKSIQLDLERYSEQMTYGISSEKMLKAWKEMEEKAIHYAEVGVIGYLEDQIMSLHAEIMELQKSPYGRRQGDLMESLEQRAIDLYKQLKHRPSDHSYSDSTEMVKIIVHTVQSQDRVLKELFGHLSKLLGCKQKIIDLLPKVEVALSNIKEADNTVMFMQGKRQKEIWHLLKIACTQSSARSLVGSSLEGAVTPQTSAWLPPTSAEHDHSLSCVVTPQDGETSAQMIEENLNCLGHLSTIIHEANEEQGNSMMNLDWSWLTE

[11] = biological target: Hepatocyte growth factor receptor (Homo sapiens) (UniProt P08581); experiment: Inhibition of MET (unknown origin) at 10 uM by Ambit Kinomescan binding assay
[12] = biological target: Mitogen-activated protein kinase kinase kinase kinase 4 (Homo sapiens, UniProt O95819); experiment: Inhibition of ZC1/HGK K2 labeling site in human Huh-7 cells at 10 uM by KiNativ Profiling analysis relative to control; assay type: cell-based
Sequence of Mitogen-activated protein kinase kinase kinase kinase 4 (O95819 2-1239 limits assumed): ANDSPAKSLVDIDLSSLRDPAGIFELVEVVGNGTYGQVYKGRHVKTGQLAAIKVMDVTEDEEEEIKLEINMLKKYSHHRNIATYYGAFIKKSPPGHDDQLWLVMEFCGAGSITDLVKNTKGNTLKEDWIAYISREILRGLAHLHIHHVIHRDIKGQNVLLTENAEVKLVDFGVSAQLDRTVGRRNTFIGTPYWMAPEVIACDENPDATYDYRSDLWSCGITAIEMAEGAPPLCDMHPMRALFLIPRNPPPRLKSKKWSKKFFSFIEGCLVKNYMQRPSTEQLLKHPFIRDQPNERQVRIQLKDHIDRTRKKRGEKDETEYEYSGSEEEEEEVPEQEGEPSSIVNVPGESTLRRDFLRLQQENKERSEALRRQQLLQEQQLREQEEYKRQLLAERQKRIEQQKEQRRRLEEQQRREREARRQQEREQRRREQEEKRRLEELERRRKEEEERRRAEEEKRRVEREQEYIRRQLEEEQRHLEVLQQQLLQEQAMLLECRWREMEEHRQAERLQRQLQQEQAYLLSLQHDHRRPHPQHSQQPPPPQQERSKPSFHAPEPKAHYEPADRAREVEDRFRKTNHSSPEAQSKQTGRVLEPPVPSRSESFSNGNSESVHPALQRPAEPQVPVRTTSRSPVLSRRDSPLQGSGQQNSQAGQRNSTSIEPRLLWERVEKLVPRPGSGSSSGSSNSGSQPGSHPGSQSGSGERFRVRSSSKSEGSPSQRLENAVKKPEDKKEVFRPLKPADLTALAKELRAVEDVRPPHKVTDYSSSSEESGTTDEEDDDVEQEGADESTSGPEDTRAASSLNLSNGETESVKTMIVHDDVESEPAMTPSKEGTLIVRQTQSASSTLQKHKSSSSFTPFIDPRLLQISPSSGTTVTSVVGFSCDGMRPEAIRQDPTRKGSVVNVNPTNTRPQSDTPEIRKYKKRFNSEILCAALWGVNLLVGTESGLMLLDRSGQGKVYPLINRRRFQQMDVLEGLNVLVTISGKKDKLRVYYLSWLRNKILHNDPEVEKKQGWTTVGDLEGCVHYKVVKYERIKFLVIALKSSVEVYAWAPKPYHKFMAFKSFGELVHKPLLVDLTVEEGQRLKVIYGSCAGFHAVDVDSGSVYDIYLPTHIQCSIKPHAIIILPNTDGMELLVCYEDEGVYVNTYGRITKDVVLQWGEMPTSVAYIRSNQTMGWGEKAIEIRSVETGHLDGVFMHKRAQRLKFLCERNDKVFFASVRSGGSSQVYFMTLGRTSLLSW

[13] = biological target: STE20-like serine/threonine-protein kinase (Homo sapiens) (UniProt Q9H2G2); experiment: Inhibition of SLK Lys2 labeling site harbouring DLKAGNILFTLDGDIK in human A-375 cells at 5 uM by KiNativ Profiling analysis relative to control; assay type: cell-based
Sequence of STE20-like serine/threonine-protein kinase (Homo sapiens) (Q9H2G2 whole entry, looked up, the tested form may be a part): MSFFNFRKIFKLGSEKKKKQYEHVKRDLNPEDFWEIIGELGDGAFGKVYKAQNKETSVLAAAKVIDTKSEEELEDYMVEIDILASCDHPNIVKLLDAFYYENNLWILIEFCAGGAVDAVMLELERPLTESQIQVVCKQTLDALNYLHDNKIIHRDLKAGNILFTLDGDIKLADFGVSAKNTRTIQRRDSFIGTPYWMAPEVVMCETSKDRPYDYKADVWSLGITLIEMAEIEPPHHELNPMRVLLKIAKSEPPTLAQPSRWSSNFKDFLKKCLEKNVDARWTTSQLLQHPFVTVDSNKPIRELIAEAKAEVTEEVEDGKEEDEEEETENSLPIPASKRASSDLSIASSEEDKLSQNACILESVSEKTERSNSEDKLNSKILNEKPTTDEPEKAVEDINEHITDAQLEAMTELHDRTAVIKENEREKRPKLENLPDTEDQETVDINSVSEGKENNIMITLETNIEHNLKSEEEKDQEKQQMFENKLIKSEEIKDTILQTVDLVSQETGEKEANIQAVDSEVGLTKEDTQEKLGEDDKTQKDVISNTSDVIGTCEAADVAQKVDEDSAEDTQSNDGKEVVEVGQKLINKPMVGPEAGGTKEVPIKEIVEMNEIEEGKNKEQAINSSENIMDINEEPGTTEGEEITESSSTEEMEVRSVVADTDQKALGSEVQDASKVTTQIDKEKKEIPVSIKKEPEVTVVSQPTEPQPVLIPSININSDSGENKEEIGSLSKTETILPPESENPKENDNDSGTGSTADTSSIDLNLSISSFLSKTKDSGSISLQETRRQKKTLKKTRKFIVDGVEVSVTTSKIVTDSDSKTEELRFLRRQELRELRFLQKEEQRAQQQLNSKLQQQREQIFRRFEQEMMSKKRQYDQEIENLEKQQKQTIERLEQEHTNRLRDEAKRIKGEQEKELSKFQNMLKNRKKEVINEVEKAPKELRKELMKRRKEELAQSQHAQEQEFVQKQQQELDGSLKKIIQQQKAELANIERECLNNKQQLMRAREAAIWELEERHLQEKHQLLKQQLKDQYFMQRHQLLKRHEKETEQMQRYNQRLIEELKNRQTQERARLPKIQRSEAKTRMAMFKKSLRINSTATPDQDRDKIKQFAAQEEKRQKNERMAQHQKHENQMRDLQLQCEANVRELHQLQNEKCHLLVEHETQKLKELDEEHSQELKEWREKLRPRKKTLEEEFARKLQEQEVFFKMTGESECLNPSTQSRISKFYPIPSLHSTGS

[14] = biological target: Tyrosine-protein kinase JAK1 (Homo sapiens) (UniProt P23458); experiment: Inhibition of JAK1 domain2 ACT labeling site in human A-375 cells at 0.5 uM by KiNativ Profiling analysis relative to control; assay type: cell-based
[15] = biological target: Tyrosine-protein kinase receptor UFO (Homo sapiens) (UniProt P30530); experiment: Inhibition of AXL (unknown origin) at 1 uM by Ambit Kinomescan binding assay relative to control; values are per cent of control
Sequence of Tyrosine-protein kinase receptor UFO (Homo sapiens) (P30530 whole entry): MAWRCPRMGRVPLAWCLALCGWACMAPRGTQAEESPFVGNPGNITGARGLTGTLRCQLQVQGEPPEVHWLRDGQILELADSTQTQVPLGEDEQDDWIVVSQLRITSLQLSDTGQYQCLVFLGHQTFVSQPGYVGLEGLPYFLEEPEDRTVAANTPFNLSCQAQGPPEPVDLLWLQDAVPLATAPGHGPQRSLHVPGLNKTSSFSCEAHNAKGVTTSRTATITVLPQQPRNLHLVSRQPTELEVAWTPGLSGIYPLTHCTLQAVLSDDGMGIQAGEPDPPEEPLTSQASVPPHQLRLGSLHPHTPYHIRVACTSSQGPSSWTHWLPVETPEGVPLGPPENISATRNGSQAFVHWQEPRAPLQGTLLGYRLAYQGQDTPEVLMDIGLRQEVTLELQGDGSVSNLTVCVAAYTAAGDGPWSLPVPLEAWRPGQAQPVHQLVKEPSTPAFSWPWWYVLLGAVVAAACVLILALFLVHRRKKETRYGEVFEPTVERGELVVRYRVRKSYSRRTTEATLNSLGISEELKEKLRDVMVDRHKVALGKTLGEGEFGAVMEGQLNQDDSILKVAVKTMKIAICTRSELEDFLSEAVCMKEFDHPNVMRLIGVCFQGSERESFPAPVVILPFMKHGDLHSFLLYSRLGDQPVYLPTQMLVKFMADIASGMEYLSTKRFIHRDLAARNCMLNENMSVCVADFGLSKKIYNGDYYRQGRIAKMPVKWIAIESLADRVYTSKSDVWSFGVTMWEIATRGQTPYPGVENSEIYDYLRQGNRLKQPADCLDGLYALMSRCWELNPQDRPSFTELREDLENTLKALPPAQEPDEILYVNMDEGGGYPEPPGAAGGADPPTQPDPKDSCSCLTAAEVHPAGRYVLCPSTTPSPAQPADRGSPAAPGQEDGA

[16] = biological target: Serine/threonine-protein kinase Nek4 (Homo sapiens) (UniProt P51957); experiment: Inhibition of NEK4 (unknown origin) at 1 uM by Ambit Kinomescan binding assay relative to control; values are per cent of control
Sequence of Serine/threonine-protein kinase Nek4 (Homo sapiens) (P51957 whole entry, looked up): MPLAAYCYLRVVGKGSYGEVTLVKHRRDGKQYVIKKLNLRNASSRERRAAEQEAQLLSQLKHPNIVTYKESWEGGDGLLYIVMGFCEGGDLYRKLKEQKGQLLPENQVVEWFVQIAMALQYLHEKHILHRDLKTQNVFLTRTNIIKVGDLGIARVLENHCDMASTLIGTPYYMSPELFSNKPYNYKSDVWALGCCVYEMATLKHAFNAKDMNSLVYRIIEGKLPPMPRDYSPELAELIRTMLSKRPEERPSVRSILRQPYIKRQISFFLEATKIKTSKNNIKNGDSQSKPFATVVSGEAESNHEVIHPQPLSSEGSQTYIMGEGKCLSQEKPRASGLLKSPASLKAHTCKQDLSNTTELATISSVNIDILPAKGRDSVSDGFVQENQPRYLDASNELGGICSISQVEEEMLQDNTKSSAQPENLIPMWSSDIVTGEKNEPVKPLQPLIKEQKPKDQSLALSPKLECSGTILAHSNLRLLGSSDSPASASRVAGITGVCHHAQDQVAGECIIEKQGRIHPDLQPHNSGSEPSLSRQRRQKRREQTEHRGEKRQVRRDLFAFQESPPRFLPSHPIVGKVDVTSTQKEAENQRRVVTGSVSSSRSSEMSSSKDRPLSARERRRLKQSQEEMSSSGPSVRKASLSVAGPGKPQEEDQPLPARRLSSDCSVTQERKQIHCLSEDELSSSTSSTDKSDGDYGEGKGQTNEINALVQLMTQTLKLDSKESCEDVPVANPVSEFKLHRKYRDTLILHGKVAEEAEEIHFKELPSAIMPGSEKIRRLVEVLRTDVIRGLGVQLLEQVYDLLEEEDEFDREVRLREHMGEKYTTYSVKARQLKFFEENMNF

[17] = biological target: Calcium/calmodulin-dependent protein kinase kinase 2 (Homo sapiens) (UniProt Q96RR4); experiment: Inhibition of CaMKK2 Lys1 labeling site in human A-375 cells at 0.05 uM by KiNativ Profiling analysis relative to control; assay type: cell-based
Sequence of Calcium/calmodulin-dependent protein kinase kinase 2 (Homo sapiens) (Q96RR4 2-588 limits assumed): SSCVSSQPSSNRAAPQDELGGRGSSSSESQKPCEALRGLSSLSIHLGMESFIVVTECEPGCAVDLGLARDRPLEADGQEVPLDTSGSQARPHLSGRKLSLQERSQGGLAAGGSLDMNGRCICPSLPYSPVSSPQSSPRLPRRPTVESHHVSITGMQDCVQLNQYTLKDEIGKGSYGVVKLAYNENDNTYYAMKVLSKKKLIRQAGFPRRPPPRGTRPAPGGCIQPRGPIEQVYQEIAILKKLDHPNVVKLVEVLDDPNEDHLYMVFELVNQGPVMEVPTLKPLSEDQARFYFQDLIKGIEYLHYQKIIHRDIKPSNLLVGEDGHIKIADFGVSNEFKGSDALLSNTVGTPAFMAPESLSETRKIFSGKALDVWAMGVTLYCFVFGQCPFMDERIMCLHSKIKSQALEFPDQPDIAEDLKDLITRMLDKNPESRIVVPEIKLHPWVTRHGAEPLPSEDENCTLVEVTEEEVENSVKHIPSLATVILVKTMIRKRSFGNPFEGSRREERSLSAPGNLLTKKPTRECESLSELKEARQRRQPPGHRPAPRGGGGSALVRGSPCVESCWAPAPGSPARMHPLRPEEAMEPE

`CNc1cc(Oc2cc(C(=O)Nc3cc(N4CCN(C)CC4)cc(C(F)(F)F)c3)ccc2C)ncn1` gave an inhibition [1] of 3.4%, an inhibition [2] of 1.9% and an inhibition [3] of 14.4%.

Work on `CCN1CCN(Cc2ccc(NC(=O)c3ccc(C)c(Oc4ccnc5[nH]ccc45)c3)cc2C(F)(F)F)CC1` yielded an inhibition [4] of -9.1%, an inhibition [5] of 79% and an inhibition [6] of -4.5%. The inhibition [7] was “inactive”, the inhibition [8] was “inactive” and the inhibition [9] was 71.9%. The percent of control [10] was 0.95%, the inhibition [11] was “inactive” and the inhibition [12] was 72.6%.

`CCN1CCN(Cc2ccc(NC(=O)c3ccc(C)c(/C=C/c4cnc5[nH]ccc5c4OC)c3)cc2C(F)(F)F)CC1` showed an inhibition [13] of 12.2%, an inhibition [14] of 5% and a residual activity [15] of 55%. It also gave a residual activity [16] of 100% and an inhibition [17] of 3.5%.

Reference: ChEMBL document CHEMBL5696442, “Discovery of type II inhibitors of TGFβ-activated kinase 1 (TAK1) and mitogen-activated protein kinase kinase kinase kinase 2 (MAP4K2)” (J Med Chem, 2015)
